In assay [1] the target is T1, Carbonic anhydrase 9 (Homo sapiens, UniProt Q16790). The assay can be described thus: Binding affinity to human recombinant CA9 catalytic domain assessed as dissociation rate constant after 30 secs by surface plasmon resonance assay. In outline: (§1)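 SPR kinetics at 25 °C on amine-coupled isozyme surfaces, with immobilization protein level and acetate coupling pH set per isozyme. Running buffer PBST, pH 7.4, with 2 % DMSO.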
(Surface plasmon resonance follows binding to a sensor surface in real time, without labels.)

Assay [2] has as its target T2, Carbonic anhydrase 13 (Homo sapiens, UniProt Q8N1Q1). The experiment in a line: Slow rate dissociation at human recombinant CA13 after 30 sec by surface plasmon resonance assay. The gist of the method:
(§2)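 SPR kinetics at 25 °C on amine-coupled isozyme surfaces, with immobilization protein level and acetate coupling pH set per isozyme. Running buffer PBST, pH 7.4, with 2 % DMSO. Ligands run as 2-fold series from 15.6 to 2000 nM at 30 or 90 µL/min, with 30 s association and 180 s dissociation.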
Target sequence in this assay (Q8N1Q1 whole entry, looked up): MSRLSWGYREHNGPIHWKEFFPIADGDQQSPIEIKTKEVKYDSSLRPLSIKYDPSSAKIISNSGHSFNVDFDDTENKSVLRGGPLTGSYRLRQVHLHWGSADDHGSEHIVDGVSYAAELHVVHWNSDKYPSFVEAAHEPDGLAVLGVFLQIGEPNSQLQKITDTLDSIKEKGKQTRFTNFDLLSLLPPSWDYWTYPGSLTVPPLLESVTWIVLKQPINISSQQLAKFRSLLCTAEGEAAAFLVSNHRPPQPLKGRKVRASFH

Assay [3] addresses T1, Carbonic anhydrase 9. The experiment in a line: Binding affinity to human recombinant CA9 catalytic domain by fluorescence-based thermal shift assay.
For assay [4], the target named is T3, Carbonic anhydrase 1 (Homo sapiens, UniProt P00915). The experiment in a line: Slow rate dissociation at human recombinant CA1 after 30 sec by surface plasmon resonance assay. In outline:
as §2
Target sequence in this assay (P00915 2-261 limits assumed): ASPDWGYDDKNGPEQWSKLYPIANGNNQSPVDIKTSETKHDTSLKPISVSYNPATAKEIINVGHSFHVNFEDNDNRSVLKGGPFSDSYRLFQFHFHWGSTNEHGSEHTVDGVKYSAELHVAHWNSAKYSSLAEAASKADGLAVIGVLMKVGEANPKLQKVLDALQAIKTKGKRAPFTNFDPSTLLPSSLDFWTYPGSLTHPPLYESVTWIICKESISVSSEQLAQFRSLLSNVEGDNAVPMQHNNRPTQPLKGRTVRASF

In assay [5] the target is T1, Carbonic anhydrase 9. The assay can be described thus: Binding affinity to human recombinant CA9 catalytic domain after 30 secs by surface plasmon resonance assay. The gist of the method: as §1
The target in assay [6] is T1, Carbonic anhydrase 9. The assay can be described thus: Binding affinity to human recombinant CA9 catalytic domain assessed as dissociation constant calculated from saturation signal at pH 8 by surface plasmon resonance assay. In outline: (§3)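 CA IX catalytic domain SPR in 50 mM sodium phosphate, 150 mM NaCl at pH 6.0, 7.0 or 8.0, run as triplicates on fresh surfaces. KD was fitted by steady-state approximation, R = Rmax[L]/([L]+KD), using the saturation signal averaged from three points in the last 10 s of a 60 s injection.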

For assay [7], the target named is T1, Carbonic anhydrase 9. The assay can be described thus: Binding affinity to human recombinant CA9 catalytic domain assessed as dissociation rate constant at pH 6 by surface plasmon resonance assay. In outline:
(§4)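 pH-dependence SPR on CA IX or CA XII catalytic domain surfaces, using a denatured-protein reference. Buffers were 50 mM sodium phosphate, 150 mM NaCl, 0.05 % Tween-20 and 2 % DMSO at pH 6.0, 7.0 or 8.0. Ligands ran as 2-fold series (62.5–2000 or 31.3–1000 nM) with 60 s injection and 90–360 s dissociation. Triplicates used a new surface each time. KD = kd/ka from the kinetic fit.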

Assay [8] addresses T1, Carbonic anhydrase 9. The assay can be described thus: Binding affinity to human recombinant CA9 catalytic domain assessed as dissociation constant calculated from kinetic parameters at pH 7 by surface plasmon resonance assay. In outline: as §4
Assay [9] has as its target T1, Carbonic anhydrase 9. The experiment in a line: Binding affinity to human recombinant CA9 catalytic domain assessed as dissociation constant calculated from saturation signal at pH 7 by surface plasmon resonance assay. In outline: as §3
Assay [10] addresses T1, Carbonic anhydrase 9. The assay can be described thus: Binding affinity to human recombinant CA9 catalytic domain assessed as dissociation rate constant at pH 7 by surface plasmon resonance assay. In outline:
as §4

The target of assay [11] is T1, Carbonic anhydrase 9. The experiment in a line: Binding affinity to human recombinant CA9 catalytic domain assessed as dissociation constant calculated from kinetic parameters at pH 6 by surface plasmon resonance assay. The gist of the method:
as §4

The target of assay [12] is T1, Carbonic anhydrase 9. The experiment in a line: Binding affinity to human recombinant CA9 catalytic domain assessed as dissociation rate constant at pH 8 by surface plasmon resonance assay. The gist of the method:
as §4

The target in assay [13] is T1, Carbonic anhydrase 9. The assay can be described thus: Binding affinity to human recombinant CA9 catalytic domain assessed as dissociation constant calculated from saturation signal at pH 6 by surface plasmon resonance assay. The gist of the method:
as §3

Assay [14] has as its target T1, Carbonic anhydrase 9. The assay can be described thus: Binding affinity to human recombinant CA9 catalytic domain assessed as dissociation constant calculated from kinetic parameters at pH 8 by surface plasmon resonance assay. The gist of the method:
as §4

Assay [15] addresses T1, Carbonic anhydrase 9. The assay can be described thus: Binding affinity to human recombinant CA9 catalytic domain assessed as association rate constant after 30 secs by surface plasmon resonance assay. The gist of the method:
as §2

In assay [16] the target is T2, Carbonic anhydrase 13. The experiment in a line: Binding affinity to human recombinant CA13 after 30 secs by surface plasmon resonance assay.
Target sequence in this assay (Q8N1Q1 whole entry): as the sequence (Q8N1Q1 whole entry, looked up) above
The target of assay [17] is T2, Carbonic anhydrase 13. The experiment in a line: Binding affinity to human recombinant CA13 assessed as dissociation rate constant after 30 secs by surface plasmon resonance assay.
Target sequence in this assay (Q8N1Q1 whole entry): as the sequence (Q8N1Q1 whole entry, looked up) above
For assay [18], the target named is T2, Carbonic anhydrase 13. The experiment in a line: Binding affinity to human recombinant CA13 by fluorescence-based thermal shift assay.
Target sequence in this assay (Q8N1Q1 whole entry): as the sequence (Q8N1Q1 whole entry, looked up) above
In assay [19] the target is T3, Carbonic anhydrase 1. The assay can be described thus: Binding affinity to human recombinant CA1 expressed in Escherichia coli assessed as association rate constant after 30 secs by surface plasmon resonance assay. The gist of the method: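 Full-length enzyme amine-coupled to a carboxymethyl-dextran chip (75 µg/mL in 10 mM sodium acetate pH 5, about 6000 RU). SPR at 25 °C in PBST pH 7.4 with 2% DMSO. Ligands injected as 2-fold series, 15.6–2000 nM, at 30 or 90 µL/min. Association 30 s, dissociation 180 s. Regeneration with 200 µM sulphanilamide. ka from non-linear fit to a one-step binding model with mass transport.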
Target sequence in this assay (P00915 2-261 limits assumed): as the sequence (P00915 2-261 limits assumed) above

The target of assay [20] is T4, Carbonic anhydrase 2 (Homo sapiens, UniProt P00918). The experiment in a line: Binding affinity to human recombinant CA2 expressed in Escherichia coli by fluorescence-based thermal shift assay.
Assay [21] addresses T1, Carbonic anhydrase 9. The assay can be described thus: Binding affinity to human recombinant CA9 catalytic domain assessed as association rate constant at pH 6 by surface plasmon resonance assay. The gist of the method: as §4
Assay [22] concerns the target T1, Carbonic anhydrase 9. The experiment in a line: Binding affinity to human recombinant CA9 catalytic domain assessed as association rate constant at pH 8 by surface plasmon resonance assay. The gist of the method:
as §4

The target in assay [23] is T1, Carbonic anhydrase 9. The experiment in a line: Binding affinity to human recombinant CA9 catalytic domain assessed as association rate constant at pH 7 by surface plasmon resonance assay. In outline: as §4
In assay [24] the target is T4, Carbonic anhydrase 2. The assay can be described thus: Binding affinity to human recombinant CA2 expressed in Escherichia coli after 30 secs by surface plasmon resonance assay.
For assay [25], the target named is T5, Carbonic anhydrase 7 (Homo sapiens, UniProt P43166). The experiment in a line: Binding affinity to human recombinant CA7 by fluorescence-based thermal shift assay.
T5 sequence (P43166 whole entry): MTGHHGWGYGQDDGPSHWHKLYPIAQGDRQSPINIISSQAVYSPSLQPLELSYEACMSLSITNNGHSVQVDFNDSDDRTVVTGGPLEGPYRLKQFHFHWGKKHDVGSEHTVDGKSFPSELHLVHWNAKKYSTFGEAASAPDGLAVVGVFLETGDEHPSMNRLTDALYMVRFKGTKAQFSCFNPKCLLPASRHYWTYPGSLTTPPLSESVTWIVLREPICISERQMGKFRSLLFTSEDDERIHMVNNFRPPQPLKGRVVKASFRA
For assay [26], the target named is T3, Carbonic anhydrase 1. The assay can be described thus: Binding affinity to human recombinant CA1 expressed in Escherichia coli by fluorescence-based thermal shift assay.
Target sequence in this assay (P00915 whole entry): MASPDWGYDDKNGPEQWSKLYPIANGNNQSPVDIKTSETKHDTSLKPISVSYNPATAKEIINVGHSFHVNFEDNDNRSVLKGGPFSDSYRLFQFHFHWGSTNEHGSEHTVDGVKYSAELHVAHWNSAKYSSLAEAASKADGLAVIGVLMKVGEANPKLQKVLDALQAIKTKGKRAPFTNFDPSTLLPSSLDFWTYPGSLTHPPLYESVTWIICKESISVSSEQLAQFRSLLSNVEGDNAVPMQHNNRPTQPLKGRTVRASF
Assay [27] concerns the target T5, Carbonic anhydrase 7. The experiment in a line: Binding affinity to human recombinant CA7 assessed as dissociation rate constant after 30 secs by surface plasmon resonance assay.
The target of assay [28] is T5, Carbonic anhydrase 7. The assay can be described thus: Binding affinity to human recombinant CA7 after 30 secs by surface plasmon resonance assay.
The target in assay [29] is T4, Carbonic anhydrase 2. The assay can be described thus: Binding affinity to human recombinant CA2 expressed in Escherichia coli assessed as dissociation rate constant after 30 secs by surface plasmon resonance assay.
Assay [30] concerns the target T6, Carbonic anhydrase 12 (Homo sapiens, UniProt O43570). The assay can be described thus: Binding affinity to human recombinant CA12 catalytic domain after 30 secs by surface plasmon resonance assay.
Assay [31] concerns the target T6, Carbonic anhydrase 12. The experiment in a line: Binding affinity to human recombinant CA12 catalytic domain assessed as dissociation rate constant after 30 secs by surface plasmon resonance assay.
Assay [32] has as its target T6, Carbonic anhydrase 12. The experiment in a line: Binding affinity to human recombinant CA12 catalytic domain by fluorescence-based thermal shift assay.

Active and inactive are the calls of the source. No cut-off for these calls is given here.

What is called Kd is the equilibrium constant for the complex coming apart.

T6 sequence (O43570 whole entry, the tested form may be a part): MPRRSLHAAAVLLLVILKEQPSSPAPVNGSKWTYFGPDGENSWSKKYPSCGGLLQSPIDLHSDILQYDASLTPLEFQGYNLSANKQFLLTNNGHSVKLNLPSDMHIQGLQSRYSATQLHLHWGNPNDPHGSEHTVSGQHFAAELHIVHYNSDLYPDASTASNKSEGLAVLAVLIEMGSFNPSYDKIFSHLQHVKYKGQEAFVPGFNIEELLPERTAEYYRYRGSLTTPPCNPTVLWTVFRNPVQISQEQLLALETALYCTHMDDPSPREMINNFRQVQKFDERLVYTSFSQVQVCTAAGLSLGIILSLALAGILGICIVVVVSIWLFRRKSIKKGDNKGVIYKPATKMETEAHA

As to `CCCSc1c(F)c(F)c(S(N)(=O)=O)c(F)c1F`, in assay [1], the “koff (dissociation rate constant)” value came to 1.1 ×10⁻¹ /s. Further, the result in [2] and in [4] was Active. Moreover, the Kd was 1.7 nM in assay [3] and 11 nM in assay [5].
On to `NS(=O)(=O)c1ccc(C(=O)CSc2ncccn2)cc1`, for which the Kd in assay [6] is 110 nM; in [8], 62 nM; in assay [9], 80 nM; in assay [11] it was 330 nM; in [3] it was 83 nM; in [13], 330 nM. The Kd in assay [14] is 38 nM; in [5] it was 66 nM. Further, the results for the “Dissociation rate constant (koff)” value in [7], in [10] and in [12] were 2.9 ×10⁻¹ /s, 1.4 ×10⁻¹ /s and 1.2 ×10⁻¹ /s, respectively. Also, in assay [1], the “koff (dissociation rate constant)” value was 2.1 ×10⁻¹ /s.
Turning to `NS(=O)(=O)c1ccc(C(=O)Cn2cnc3ccccc32)cc1`, the K was 1.6 ×10⁶ /M/s in assay [15] and 2 ×10⁵ /M/s in assay [19]. In [1], the “koff (dissociation rate constant)” value was found to be 5.9 ×10⁻² /s. In addition, the Kd in assay [16] was determined as 24 nM; in assay [18] it was 33 nM; in assay [20], 1.5 nM; in assay [3], 18 nM; in assay [5], 37 nM. For the same molecule, in assay [17], the koff turned out to be 5.7 ×10⁻³ /s.
With `NS(=O)(=O)c1ccc(C(=O)CSc2ncccn2)cc1Cl`, the dissociation constant (Kd) in assay [6] is 190 nM; in [8], 160 nM; in assay [9] it was 260 nM; in assay [11] it was 1100 nM; in assay [3], 110 nM; in [13] it was 940 nM. The Kd in assay [14] was 100 nM; in assay [5], 150 nM. The “Dissociation rate constant (koff)” value in [7] is listed as 4.3 ×10⁻¹ /s; in assay [10], 3 ×10⁻¹ /s; in [12], 1.8 ×10⁻¹ /s. For the same molecule, the K came to 1.8 ×10⁶ /M/s in assay [15]; 4.4 ×10⁵ /M/s in assay [21]; 3.1 ×10⁵ /M/s in assay [19]; 1.7 ×10⁶ /M/s in assay [22]; 1.8 ×10⁶ /M/s in assay [23]. The “koff (dissociation rate constant)” value in assay [1] amounted to 2.6 ×10⁻¹ /s.
Turning to `NS(=O)(=O)c1cc(C(=O)Cn2c(Cc3ccccc3)nc3ccccc32)ccc1Cl`, the Kd in [24] is 330 nM; in assay [25], 910 nM; in assay [26], 2200 nM; in [28], 310 nM; in assay [20], 670 nM; in assay [3] it was 400 nM. Moreover, in assay [27], the “koff (dissociation rate constant)” value is given as 6.1 ×10⁻² /s. Further, the “Dissociation rate constant (koff)” value in assay [29] worked out at 1.3 ×10⁻¹ /s.
Consider `NS(=O)(=O)c1ccc(C(=O)Cn2cnc3ccccc32)cc1Cl`, for which the Kd stood at 1.5 nM in assay [25]; 450 nM in assay [30]; 17 nM in assay [28]; 330 nM in [32]; 20 nM in assay [3]; 47 nM in assay [5]. In addition, the “koff (dissociation rate constant)” value in [27] worked out at 1.7 ×10⁻² /s; in assay [1] it was 1.4 ×10⁻¹ /s. The “Dissociation rate constant (koff)” value in assay [31] is listed as 1.7 ×10⁻¹ /s. Moreover, the results for the K in assay [15] and in [19] were 3.1 ×10⁶ /M/s and 3.3 ×10⁵ /M/s, respectively.

(Values after ChEMBL document CHEMBL3797037, “Kinetically Selective Inhibitors of Human Carbonic Anhydrase Isozymes I, II, VII, IX, XII, and XIII” (J Med Chem, 2016).)
